Drawing on PubChem BioAssay AID1229 (Sanford-Burnham Center for Chemical Genomics, 2008), this text covers activation factor for 63 compounds.

Among all 190,000 compounds or so, about 10 (0.005%) were called active. Only a selection was taken, and actives are over-represented in it overall. Unmarked numbers belong to inactive results.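 How the source made its calls: active means diaphorase activity raised at least twofold by the compound at 20 µM; inactive means activation factor below 2.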

The experiment is described as follows: compounds boosting diaphorase resazurin reduction – biochemical, uHTS, resorufin fluorescence, counter-screen for diaphorase-coupled primary assays, primary screen (AID 1229). Conditions: Diaphorase/resazurin coupled assay, 16 min, at 20 µM, hits give high values, 1 = vehicle wells, 0 = NADH-free wells. An outline of the steps:
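Material: Purified diaphorase enzyme from Clostridium kluyveri | Buffer or medium: 50 mM HEPES pH 7.4 with 4.542 mM MgCl2, 0.005% Tween 20 | Times: 16 min enzyme reaction, ambient temperature | Signal: Red resorufin fluorescence at 544/590 nm excitation/emission | Measure: Increased resorufin signal from activators or reducing compounds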
On the technique in general: Resazurin is reduced to fluorescent resorufin, in cell work by metabolically active cells.
As to `CCOC(=O)CSc1nc(C)cc2c1C(=O)OC2`, the activation factor is 1.

On to `Cc1c(C2=CCN(S(=O)(=O)c3ccc(Cl)cc3)CC2)c2ccccc2n1C`, for which the activation factor was 0.9.

As for `Cc1cc(C)nc(SCC(=O)N(C)C)n1`, the activation factor was 1.

On to `Cc1cc(C)n(-c2nnc(N3CCN(c4ccccc4)CC3)nn2)n1`, for which the activation factor was 0.9.

Take `C/C=C/c1ccc(OCCCCN2CCC(C)CC2)c(OC)c1`: the activation factor is 1.

In the case of `COC(=O)/C=C\C(=O)Nc1cccc([N+](=O)[O-])c1`, the activation factor is 1.1.

As to `Cc1cc2c(C)nc(N/N=C/c3ccccc3)nc2o1`, the activation factor was 0.9.

In the case of `CN(C(=O)CSc1nnc(-c2n[nH]c3ccccc23)o1)c1ccccc1`, the activation factor is 0.8.

Turning to `COc1ccc(N2CCN(C(=O)/C(C#N)=C/c3ccccc3)CC2)cc1`, the activation factor was 1.

Take `CN1C(=O)/C(=C/c2ccc(C(=O)NC3CCCC3)cc2)Oc2ccccc21`: the activation factor was 1.

Turning to `O=S1(=O)CC/C(=N\Nc2ccc(F)cc2)c2ccsc21`, the activation factor was 0.9.

Take `CN1C=CC=C/C1=C1\SC(=S)N(Cc2ccccc2)C1=O`: the activation factor is 1.

Take `COc1cccc(CC2(CO)CCN(Cc3cnc(-c4cccc(C)c4)nc3)CC2)c1`: the activation factor was 0.7.

For the compound `COc1ccc(Br)cc1/C=N/Nc1ccc(Cl)c(C(=O)O)c1`, the activation factor was 0.9.

`CCOc1ccc(/C=C(/NC(=O)c2ccccc2)C(=O)NCCC(=O)O)cc1`: the activation factor is 0.9.

Regarding `CC(C)CNC(=O)/C=C/C(=O)O`, the activation factor was 1.

Take `O=C(C1CC1)N1N=C2CCCCC2C1(O)C(F)(F)F` (stereo not drawn): the activation factor is 0.9.

For the compound `CCn1c(COc2c(C)cccc2C)nnc1SCc1nc2ccccc2c(=O)[nH]1`, the activation factor is 0.7.

In the case of `Cc1ccnc(NC(=O)CCC(=O)N(CC(=O)NCCc2ccccc2)Cc2cccs2)c1`, the activation factor is 1.

Take `O=C(Cc1cccs1)Nc1nnc(SCc2ccc(F)cc2)s1`: the activation factor was 0.9.

As to `C=CCNCCCCOc1ccccc1`, the activation factor is 1.1.

Consider `CC(C)(C)NC(=O)C(=O)NCc1ccncc1`, for which the activation factor was 0.9.

With `Cc1cc(Cl)ccc1NC(=S)NCCCN1CCCC1=O`, the activation factor was 1.

On to `CCCCn1c(N)c(N2CCOCC2)c(=O)n(CC(=O)NCCc2ccccc2)c1=O`, for which the activation factor is 1.

`CCSc1nc(C)c(CCOc2cccc(C)c2)c(=O)[nH]1`: the activation factor is 1.

As to `CC(=O)N(CN1C(=O)C2C3C=CC(C3)C2C1=O)c1cccc(Cl)c1` (stereo not drawn), the activation factor is 1.1.

On to `COc1cc2[nH]c(=S)n(Cc3ccc(F)cc3)c(=O)c2cc1OC`, for which the activation factor is 0.9.

For `CC1CCCCC1NC(=O)/C(C#N)=C/C=C/c1ccccc1[N+](=O)[O-]` (stereo not drawn), the activation factor is 0.8.

For `CO/N=C(\N)c1ccc([N+](=O)[O-])cc1`, the activation factor was 0.9.

As to `O=C(NC1CCCC1)C(c1ccc(N2CCOCC2)cc1)N(C(=O)c1ccco1)c1ccccc1F` (stereo not drawn), the activation factor is 0.9.

Take `CC1=C[C@H]2Cc3cc(C)cc(C)c3S(=O)(=O)[C@@H]2C=C1`: the activation factor was 0.9.

Turning to `CCCn1c(=O)c2c(C(F)(F)F)cc(-c3cccs3)nc2n(CCC)c1=O`, the activation factor was 1.

On to `N#Cc1c(NC(=O)C2CCCO2)sc2c1CCCCC2` (stereo not drawn), for which the activation factor is 1.

For `CCN(CC)CCNC(=O)c1sc2ncn(CC(=O)Nc3ccc(C)c(Cl)c3)c(=O)c2c1C`, the activation factor was 0.9.

Turning to `CCOC(=O)C/C(C)=N\Nc1ccc([N+](=O)[O-])cc1[N+](=O)[O-]`, the activation factor is 0.9.

In the case of `Cc1ccc(N(Cc2cc3ccccc3[nH]c2=O)C(=O)c2cccs2)cc1`, the activation factor was 0.9.

For `Cc1cc(C)cc(OCC(=O)NCc2cc(C)nc3ccccc23)c1`, the activation factor is 1.

Regarding `O=C1NCC(=O)N(Cc2ccccc2)/C1=C/c1ccccc1`, the activation factor was 1.

With `CCOc1ccc(Oc2nc(C)cc(OC)n2)nn1`, the activation factor was 0.9.

Take `CCCCOc1ccc(C(=O)N/C(=C/C=C/c2ccccc2)C(=O)N2CCOCC2)cc1`: the activation factor is 0.8.

As to `CC1CCCCC1NC(=O)COC(=O)Cc1ccc(Br)cc1` (stereo not drawn), the activation factor was 0.9.

Take `COc1cc(NC(=O)CSc2nnc3ccc(-c4ccncc4)nn23)cc(OC)c1`: the activation factor is 0.8.

For the compound `Cc1ccc2c(c1)C(c1ccccc1)N(C(=O)c1ccc(S(=O)(=O)N3CCOCC3)cc1)CC(=O)N2` (stereo not drawn), the activation factor is 1.

Take `CN(C)S(=O)(=O)c1ccc(N2CCCC2=O)c([N+](=O)[O-])c1`: the activation factor is 0.9.

In the case of `C/C(=N\NS(=O)(=O)c1ccc(Cl)cc1)c1ccc(NC(=O)c2ccco2)cc1`, the activation factor was 0.8.

For `COc1ccc(C)cc1Nc1nc(-c2c(C)[nH]c3ccccc23)cs1`, the activation factor is 0.9.

As for `CC(=O)Nc1ccc(S(=O)(=O)Nc2nccc(/C=C/c3ccccc3F)n2)cc1`, the activation factor was 0.8.

For the compound `COCCN1C(=O)N[C@@H](c2ccccc2)C(C(=O)OC)=C1C`, the activation factor was 1.

For the compound `S=C(Cc1ccc(Cl)cc1)N1CCOCC1`, the activation factor was 1.

For `CCCCn1nc(C(=O)Nc2ccc(S(=O)(=O)Nc3ncccn3)cc2)c2ccccc2c1=O`, the activation factor is 0.9.

With `Cc1cccc(C)c1NC(=O)CNC(=O)Cc1ccc(Br)cc1`, the activation factor was 0.9.

Turning to `Cc1ccccc1CN1C[C@@H]2C[C@@H](c3ccc4nsnc4c3)N3CCC[C@@]23C1=O`, the activation factor is 0.8.

Take `O=C(Nc1ccc(F)cc1)N1CCN(c2ccc(F)cc2)CC1`: the activation factor is 0.9.

Take `Cn1cnnc1SCc1nnc(-c2ccccc2Br)o1`: the activation factor was 1.

Turning to `COc1ccc(OC)c(S(=O)(=O)NCCC(C)C)c1`, the activation factor is 1.1.

Take `O=S(=O)(NC1CC1)c1ccc2c3c(cccc13)CC2`: the activation factor is 1.

In the case of `O=C(Nc1ccc(Cl)cn1)c1ccc2c(c1)OCCO2`, the activation factor is 1.

For the compound `Cc1cccc(-n2c(=O)c3c(C)c(C)sc3n(CC(N)=O)c2=O)c1`, the activation factor is 1.1.

For the compound `CCN(CC)CCNCc1ccc(OCc2ccc(Cl)nc2)c(OC)c1`, the activation factor was 1.1.

Take `COc1cc(C(=S)NCc2ccccc2)cc(Br)c1O`: the activation factor was 1.

For the compound `NC1=NN(c2cccc(C(=O)O)c2)C(=O)C1`, the activation factor is 0.9.

Turning to `COc1ccc(O)c(C(=O)c2cnc3c(c2)c(-c2ccc(F)cc2)c(C#N)c(=O)n3C)c1`, the activation factor was 0.9.

Take `Cc1ccc(S(=O)(=O)Cc2cc(-c3ccc(Cl)cc3)no2)cc1`: the activation factor is 0.8.
